Source: ChEMBL document CHEMBL4020830, “Design, Synthesis, and Evaluation of a Novel Series of Indole Sulfonamide Peroxisome Proliferator Activated Receptor (PPAR) α/γ/δ Triple Activators: Discovery of Lanifibranor, a New Antifibrotic Clinical Candidate” (J Med Chem, 2018)
Values after ≈ are worked out from the molar mass of the structure shown.

Key:
[1] = Aqueous solubility in fasted state simulated intestinal fluid; format: physicochemical
[2] = target: T1, Peroxisome proliferator-activated receptor alpha (Homo sapiens, UniProt Q07869); assay: Transactivation of human GAL4-fused PPARalpha LBD expressed in African green monkey COS7 cells co-expressing 5Gal4 pGL3 TK Luc after overnight incubation by luciferase reporter gene assay; format: cell-based
T1 sequence (Q07869 whole entry): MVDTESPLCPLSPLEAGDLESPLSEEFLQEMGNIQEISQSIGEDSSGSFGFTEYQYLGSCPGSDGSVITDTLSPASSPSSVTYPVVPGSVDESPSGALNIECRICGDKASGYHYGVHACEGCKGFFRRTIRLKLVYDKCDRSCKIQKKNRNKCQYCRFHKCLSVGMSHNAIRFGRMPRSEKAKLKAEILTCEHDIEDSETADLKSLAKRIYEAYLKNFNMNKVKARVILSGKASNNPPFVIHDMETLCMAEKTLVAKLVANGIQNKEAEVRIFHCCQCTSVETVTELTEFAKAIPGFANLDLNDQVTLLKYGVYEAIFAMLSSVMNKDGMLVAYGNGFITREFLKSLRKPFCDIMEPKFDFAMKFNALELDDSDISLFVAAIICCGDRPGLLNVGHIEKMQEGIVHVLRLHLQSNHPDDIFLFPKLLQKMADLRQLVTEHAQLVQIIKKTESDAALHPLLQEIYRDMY
How it was run: (§1)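 Cell-based Gal-4 transactivation assay in COS-7 cells transfected with PPARα, PPARδ or PPARγ ligand-binding domain. EC50 and Emax were derived, with Emax as maximum activation in percent of control. EC50s are means of at least two independent experiments performed in triplicate.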

[3] = Apparent permeability from apical to basolateral side in human Caco2 cells at 10 uM after 2 hrs by LC-MS/MS analysis; format: ADME, cell-based, Caco-2
[4] = target: T2, Peroxisome proliferator-activated receptor alpha (Homo sapiens) (UniProt Q07869); assay: Transactivation of human GAL4-fused PPARalpha LBD expressed in African green monkey COS7 cells co-expressing 5Gal4 pGL3 TK Luc after overnight incubation by luciferase reporter gene assay relative to fenofibric acid; format: cell-based; how it was run: as §1
T2 sequence (whole entry): T1 sequence (Q07869 whole entry)

[5] = AUC (infinity) in C57Bl6 mouse at 10 mg/kg, po administered as single oral dose; format: ADME, organism-based; conditions: in vivo
How it was run: (§2)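 Single oral dose of 10 mg/kg in methyl cellulose vehicle given to C57Bl6 mice. Plasma was sampled over a 24 h period. […]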

[6] = target: T2, Peroxisome proliferator-activated receptor alpha (Homo sapiens); assay: Transactivation of PPARalpha in human HuH7 cells assessed increase in [14C]oleate beta-oxidation at 1 uM preincubated for 48 hrs followed by [14C]oleate addition during last 2 hrs of incubation period relative to control; format: cell-based
How it was run: (§3)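 Fatty acid beta-oxidation was used as the functional read-out. PPARα activity was tested in human hepatoma HuH7 cells and PPARδ activity in mouse myoblast C2C12 cells, at 1, 3, 10 and 30 µM. Values are % beta-oxidation, mean of at least 2 independent experiments run in triplicate, with single-experiment values flagged.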

[7] = Apparent permeability from basolateral to apical side in human Caco2 cells at 10 uM after 2 hrs by LC-MS/MS analysis; format: ADME, cell-based, Caco-2
[8] = Efflux ratio of apparent permeability in human Caco2 cells at 10 uM after 2 hrs by LC-MS/MS analysis; format: ADME, cell-based, Caco-2
[9] = target: T2, Peroxisome proliferator-activated receptor alpha (Homo sapiens); assay: Transactivation of PPARalpha in human HuH7 cells assessed increase in [14C]oleate beta-oxidation at 30 uM preincubated for 48 hrs followed by [14C]oleate addition during last 2 hrs of incubation period relative to control; format: cell-based; how it was run: as §3
[10] = target: T3, Peroxisome proliferator-activated receptor gamma (Homo sapiens) (UniProt P37231); assay: Transactivation of human GAL4-fused PPARgamma LBD expressed in African green monkey COS7 cells co-expressing 5Gal4 pGL3 TK Luc after overnight incubation by luciferase reporter gene assay relative to rosiglitazone; format: cell-based; how it was run: as §1
T3 sequence (whole entry): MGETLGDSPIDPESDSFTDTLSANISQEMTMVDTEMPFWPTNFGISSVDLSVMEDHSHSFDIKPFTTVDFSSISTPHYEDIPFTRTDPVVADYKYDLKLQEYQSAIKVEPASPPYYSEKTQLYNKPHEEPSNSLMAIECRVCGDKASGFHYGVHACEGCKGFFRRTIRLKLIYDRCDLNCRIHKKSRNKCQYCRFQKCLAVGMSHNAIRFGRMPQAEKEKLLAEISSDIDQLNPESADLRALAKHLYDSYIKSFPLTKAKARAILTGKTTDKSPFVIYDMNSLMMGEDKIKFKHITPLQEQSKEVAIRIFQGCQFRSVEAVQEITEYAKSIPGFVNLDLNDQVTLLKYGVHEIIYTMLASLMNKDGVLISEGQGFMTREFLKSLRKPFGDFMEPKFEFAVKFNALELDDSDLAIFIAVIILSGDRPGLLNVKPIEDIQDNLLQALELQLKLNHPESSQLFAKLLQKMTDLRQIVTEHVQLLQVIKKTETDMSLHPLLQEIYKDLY

[11] = Tmax in C57Bl6 mouse at 10 mg/kg, po administered as single oral dose; format: ADME, organism-based; conditions: in vivo; how it was run: as §2
[12] = target: T2, Peroxisome proliferator-activated receptor alpha (Homo sapiens); assay: Transactivation of PPARalpha in human HuH7 cells assessed increase in [14C]oleate beta-oxidation at 10 uM preincubated for 48 hrs followed by [14C]oleate addition during last 2 hrs of incubation period relative to control; format: cell-based; how it was run: as §3
[13] = target: T4, Peroxisome proliferator-activated receptor delta (Homo sapiens, UniProt Q03181); assay: Transactivation of human GAL4-fused PPARdelta LBD expressed in African green monkey COS7 cells co-expressing 5Gal4 pGL3 TK Luc after overnight incubation by luciferase reporter gene assay; format: cell-based; how it was run: as §1
T4 sequence (Q03181 whole entry): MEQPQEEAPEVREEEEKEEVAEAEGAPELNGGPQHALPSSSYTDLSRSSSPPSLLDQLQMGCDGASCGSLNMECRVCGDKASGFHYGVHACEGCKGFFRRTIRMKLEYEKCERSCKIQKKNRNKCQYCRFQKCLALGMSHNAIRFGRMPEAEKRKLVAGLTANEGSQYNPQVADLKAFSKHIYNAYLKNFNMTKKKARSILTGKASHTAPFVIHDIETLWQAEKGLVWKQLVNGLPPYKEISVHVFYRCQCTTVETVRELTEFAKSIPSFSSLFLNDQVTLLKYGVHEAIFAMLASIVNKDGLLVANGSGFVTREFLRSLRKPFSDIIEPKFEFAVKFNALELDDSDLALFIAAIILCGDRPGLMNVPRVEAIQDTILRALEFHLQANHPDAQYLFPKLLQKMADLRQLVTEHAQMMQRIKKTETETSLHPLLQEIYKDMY

| SMILES | solubility [1] | EC50 [2] | Papp A→B at 2 h, 10 µM ([3]; Caco-2) | Emax [4] | AUC(0-inf) [5] | Activity [6] | Papp B→A at 2 h, 10 µM ([7]; Caco-2) | efflux ratio at 2 h, 10 µM ([8]; Caco-2) | Activity [9] | Emax [10] | Tmax [11] | Activity [12] | EC50 [13] | Papp ([3]; caco-2, 2 h, 10 µM) | Papp ([7]; caco-2, 2 h, 10 µM) | Ratio ([8]; caco-2, 2 h, 10 µM) |
| --- | --- | --- | --- | --- | --- | --- | --- | --- | --- | --- | --- | --- | --- | --- | --- | --- |
| O=C(O)CCc1cc2cc(Cl)ccc2n1S(=O)(=O)c1ccccc1 | 9 µM (≈ 3.27 µg/mL) | 0.26 µM | 61 ×10⁻⁶ cm/s | 101% | 37300 ng·h/mL | 5% | 14.4 ×10⁻⁶ cm/s | 0.2 | 96% | 43% | 1 h | 45% | 1.91 µM |  |  |  |
| O=C(O)CCCc1cc2cc(Cl)ccc2n1S(=O)(=O)c1ccc2ncsc2c1 [LANIFIBRANOR] | 8.7 µM (≈ 3.78 µg/mL) | 1.54 µM |  | 106% | 29400 ng·h/mL | 44% |  |  | 120% | 79% | 1 h | 113% | 0.866 µM | 24 ×10⁻⁶ cm/s | 0.2 ×10⁻⁶ cm/s | 0.1 |
